Most compounds without a hit are left out; they make up all but 4.1% or so of the library.
UBC13 polyUb = UBC13 polyubiquitin chain formation inhibitors, primary screen, biochemical, TR-FRET, uHTS; Ubiquitin-conjugating enzyme E2 N (Homo sapiens), P61088; inhibition, % at 20 µM; 330,000 tested, 0.47% active; AID 485273, 2010; in the data active = inhibition above about 45%, passing the limit was not always enough
Apaf-1 inh = inhibitors of human Apaf-1 apoptosome, primary screen, biochemical, DEVD-Rh110 fluorescence, uHTS. AID 489030, 2010. reconstituted apoptosome caspase-3 activity. 330,000 tested, 0.71% active. inhibition, % at 20 µM. Apoptotic protease-activating factor 1 (Homo sapiens), O14727; active = inhibition of at least 40% at 20 µM;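 note: plate controls were DMSO wells for no effect and DEVD-CHO caspase inhibitor wells for full effect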
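System: reconstituted apoptosome with Apaf-1, cytochrome c, caspase-9, procaspase-3, dATP; Signal: Rh110 fluorescence intensity; Schedule: 30 min compound preincubation, 50 min activation, room temperature; Reagent: cytochrome c trigger plus (Z-DEVD)2-Rh110 caspase-3 substrate.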
UPR CHOP act = activators of apoptotic CHOP UPR arm, primary screen, cell-based, CHO-CHOP luciferase reporter, luminescence, uHTS | UPR activation; percent of tunicamycin response over DMSO baseline | activation, % at 10 µM | 330,000 tested, 0.34% active | AID 449763, 2010;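 active = at 10 µM dose, activation of 40% or more, normalized to positive control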;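 note: 100% = tunicamycin at 10 µg/mL and 0% = DMSO alone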
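Material: CHO-CHOP cells, stable luciferase reporter of PERK-eIF2a-CHOP signalling; quantity: 500 reporter cells seeded per well; buffer or medium: F12 medium containing 10% fetal bovine serum; compound: one dose, 10 µM in 0.5% DMSO; incubation: 6 h compound treatment, 37 °C; measured by: Steady-Glo luciferase luminescence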
Mdm2-MdmX inh = inhibitors of human Mdm2-MdmX association, primary screen, cell-based, luminescence, split luciferase, SaOS-2, uHTS; 330,000 tested, 3% active; SaOS-2 split-luciferase Mdm2/MdmX complementation; Protein Mdm4 (Homo sapiens) + E3 ubiquitin-protein ligase Mdm2 (Homo sapiens), …; inhibition, % at 8 µM; AID 485346, 2010;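 active = inhibition of at least 50% at 8 µM in the primary screen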
Target sequence (O15151 whole entry, looked up): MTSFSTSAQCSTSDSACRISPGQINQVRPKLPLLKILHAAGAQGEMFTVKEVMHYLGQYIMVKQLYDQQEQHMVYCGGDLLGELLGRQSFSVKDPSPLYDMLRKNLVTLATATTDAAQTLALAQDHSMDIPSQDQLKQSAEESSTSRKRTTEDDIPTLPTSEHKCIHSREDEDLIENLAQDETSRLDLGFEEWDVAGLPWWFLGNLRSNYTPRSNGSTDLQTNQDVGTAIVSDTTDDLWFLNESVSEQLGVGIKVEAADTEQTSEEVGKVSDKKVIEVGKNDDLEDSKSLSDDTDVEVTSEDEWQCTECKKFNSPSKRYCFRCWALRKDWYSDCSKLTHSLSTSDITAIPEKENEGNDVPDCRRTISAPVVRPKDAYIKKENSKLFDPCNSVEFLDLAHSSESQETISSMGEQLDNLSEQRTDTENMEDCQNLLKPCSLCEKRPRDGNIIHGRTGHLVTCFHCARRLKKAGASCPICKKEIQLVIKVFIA
Target sequence (Q00987 whole entry, looked up): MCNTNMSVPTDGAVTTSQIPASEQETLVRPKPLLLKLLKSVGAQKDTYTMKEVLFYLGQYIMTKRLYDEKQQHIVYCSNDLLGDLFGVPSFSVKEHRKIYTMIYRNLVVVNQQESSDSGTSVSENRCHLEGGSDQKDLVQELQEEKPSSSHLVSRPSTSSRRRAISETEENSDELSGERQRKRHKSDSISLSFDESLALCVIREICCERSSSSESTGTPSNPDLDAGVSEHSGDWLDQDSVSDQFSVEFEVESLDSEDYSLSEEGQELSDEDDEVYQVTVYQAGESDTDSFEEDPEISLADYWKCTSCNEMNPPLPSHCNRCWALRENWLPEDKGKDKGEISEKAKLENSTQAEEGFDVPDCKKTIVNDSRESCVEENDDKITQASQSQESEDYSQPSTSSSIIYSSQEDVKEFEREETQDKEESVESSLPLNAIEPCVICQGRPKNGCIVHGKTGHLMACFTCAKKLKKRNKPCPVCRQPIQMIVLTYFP
UPR XBP1 act = activators of adaptive XBP1 UPR arm, primary screen, cell-based, CHO-XBP1 luciferase reporter, luminescence, uHTS | IRE1-XBP1 UPR activation; percent of tunicamycin response, DMSO as zero | activation, % at 20 µM | 330,000 tested, 0.33% active | AID 463104, 2010;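 active = versus positive control, 20 µM dose yields 30% or more activation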;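 note: 100% = tunicamycin at 10 µg/mL and 0% = DMSO only wells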
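Material: CHO-XBP1 cells stably carrying IRE1-XBP1-driven luciferase reporter / Amount: 1000 cells per well / Compound: 20 µM, 1% DMSO / Times: 6 h treatment, 37 °C / Detection: luciferase luminescence / Measure: % activation of reporter signal versus tunicamycin and DMSO controls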
Mdm2-MdmX conf = Mdm2-MdmX complex disruptors, retested hits, confirmation, luminescence, single concentration; shares compounds with Mdm2-MdmX inh; Mdm2-MdmX binding, luminescent assay; inhibition, % at 8 µM; 10,000 tested, 55% active; AID 489028, 2010; in the data active = inhibition above about 40%
FLuc counter = full-length luciferase signal inhibition, confirmation, counter-screen for Mdm2/MdmX interaction inhibitor project, cell-based, single concentration, SaOS-2. 6,200 tested, 77% active. inhibition, % at 8 µM. shares compounds with Mdm2-MdmX inh. SaOS-2 full-length luciferase counterscreen, luminescence;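 active = mean inhibition at 8 µM reaching about 37%, which flags the compound as non-specific, limit read from the data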;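 note: p53-null SaOS-2 cells with luciferase driven by a doxycycline-inducible promoter; compound on cells about two nights before reading with doxycycline added after day one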
Numbers without * were called inactive.

`CCN(CC)CCNc1ncnc2c1sc1nc(N3CCOCC3)c3c(c12)CC(C)(C)SC3` gave UBC13 polyUb 30.3, Apaf-1 inh 12.7, UPR CHOP act 0.7, Mdm2-MdmX inh 63.5*, UPR XBP1 act 6.4, Mdm2-MdmX conf 39.5 and FLuc counter 54.0*.
For Cc1oc2cc3oc(=O)c(CCC(=O)N4C[C@H]5C[C@@H](C4)c4cccc(=O)n4C5)c(C)c3cc2c1C the results were UBC13 polyUb 1.0, Apaf-1 inh 6.6, UPR CHOP act -0.3, Mdm2-MdmX inh 3.9 and UPR XBP1 act 11.1.
c1cc2c(cc1C1CCCCC1)c1c3n2CCN=C3CCC1 was read as UBC13 polyUb 33.6, Apaf-1 inh 31.4, UPR CHOP act 0.8, Mdm2-MdmX inh 52.6*, UPR XBP1 act 1.0 and Mdm2-MdmX conf 22.6.
For O=C(COc1ccccc1[N+](=O)[O-])N1CCN(c2ccccn2)CC1 the results were UBC13 polyUb 0.8, Apaf-1 inh 1.8, UPR CHOP act 1.2, Mdm2-MdmX inh 5.1 and UPR XBP1 act 1.6.
Screening CCN(CC)S(=O)(=O)c1cccc(C(=O)N/N=C/c2cccc(O)c2O)c1 returned UBC13 polyUb -21.7, Apaf-1 inh 5.1, UPR CHOP act 1.6, Mdm2-MdmX inh 59.5*, UPR XBP1 act 3.6, Mdm2-MdmX conf 65.7* and FLuc counter 38.6*.
Screening Cc1cccc(NC(=O)CSc2nc3ccc(NC(=O)CSc4nnnn4-c4ccccc4)cc3s2)c1C returned UBC13 polyUb -20.7, Apaf-1 inh 6.9, UPR CHOP act 4.7, Mdm2-MdmX inh 58.5*, UPR XBP1 act -5.1 and Mdm2-MdmX conf -5.1.
For COc1cc(C2C3=C(Nc4ncnn42)c2ccccc2CC3)cc(OC)c1OC (stereo unspecified) the results were UBC13 polyUb -4.8, Apaf-1 inh 16.0, UPR CHOP act 0.0, Mdm2-MdmX inh 65.9*, UPR XBP1 act 20.3, Mdm2-MdmX conf 67.3* and FLuc counter 130.6*.
COc1cc(C(=O)Nc2ccc(C)cc2)c2ccccc2n1 was read as UBC13 polyUb 7.8, Apaf-1 inh 5.3, UPR CHOP act 0.5, Mdm2-MdmX inh 63.6*, UPR XBP1 act 19.2, Mdm2-MdmX conf 48.5* and FLuc counter 83.9*.
Screening CCOC(=O)c1sc(NC(=O)c2c(C)nn(Cc3ccccc3)c2C)cc1C returned UBC13 polyUb 3.5, Apaf-1 inh 12.5, UPR CHOP act -1.5, Mdm2-MdmX inh 53.4*, UPR XBP1 act 5.5 and Mdm2-MdmX conf 27.4.
Screening C[C@@H]1CN([C@@H](C)CO)C(=O)c2cc(NS(C)(=O)=O)ccc2O[C@@H]1CN(C)S(=O)(=O)c1ccccc1 returned UBC13 polyUb 1.6, Apaf-1 inh -9.9, UPR CHOP act -0.3, Mdm2-MdmX inh -1.4 and UPR XBP1 act 2.0.
For CCOc1ccccc1-n1c(SC(C)C(=O)NCC2CCCO2)nc2ccccc2c1=O (stereo unspecified) the results were UBC13 polyUb 6.6, Apaf-1 inh -2.9, UPR CHOP act -0.1, Mdm2-MdmX inh 7.2 and UPR XBP1 act -2.2.
Cc1cc(NC(=O)/C(C#N)=C/c2ccco2)n(-c2ccccc2)n1 was read as UBC13 polyUb -8.2, Apaf-1 inh 7.3, UPR CHOP act -1.6, Mdm2-MdmX inh 10.4 and UPR XBP1 act 0.7.
Screening COc1cc2ccccc2cc1C(=O)N1CCN(C(C)=O)CC1 returned UBC13 polyUb -1.1, Apaf-1 inh -1.6, UPR CHOP act 1.3, Mdm2-MdmX inh 15.9 and UPR XBP1 act -3.3.
`COc1nc(/C=C/N(C)C)c([N+](=O)[O-])c(OC)n1` gave UBC13 polyUb -74.2, Apaf-1 inh -12.8, UPR CHOP act 1.5, Mdm2-MdmX inh 52.0*, UPR XBP1 act 0.2 and Mdm2-MdmX conf 21.8.
For Cc1ccc(C(=O)OC(C(=O)O)C(OC(=O)c2ccc(C)cc2)C(=O)O)cc1 (stereo unspecified) the results were UBC13 polyUb -4.7, Apaf-1 inh 15.3, UPR CHOP act -0.9, Mdm2-MdmX inh 1.6 and UPR XBP1 act -0.8.
For Cc1ccc(NC(=O)CSc2ccc(-c3ccccn3)nn2)cc1 the results were UBC13 polyUb -17.6, Apaf-1 inh -0.1, UPR CHOP act 0.9, Mdm2-MdmX inh 54.6*, UPR XBP1 act 0.3, Mdm2-MdmX conf 41.4* and FLuc counter 78.5*.
Screening CC(=O)c1ccc(OC(C)C(=O)NCC2(N3CCOCC3)CCCCC2)cc1 (stereo unspecified) returned UBC13 polyUb 1.8, Apaf-1 inh -0.1, UPR CHOP act 1.7, Mdm2-MdmX inh 11.9 and UPR XBP1 act -4.3.
CCOC(=O)N1CCC(N2C(=O)c3ccccc3C2Nc2ccc(S(=O)(=O)N(CC)CC)cc2)CC1 (stereo unspecified) was read as UBC13 polyUb 1.1, Apaf-1 inh 0.3, UPR CHOP act 0.5, Mdm2-MdmX inh 3.9 and UPR XBP1 act -6.2.
Screening Cc1c(C=O)c2ccccn2c1C(=O)c1ccc(Cl)c([N+](=O)[O-])c1 returned UBC13 polyUb 8.1, Apaf-1 inh 3.2, UPR CHOP act -1.5, Mdm2-MdmX inh 65.5*, UPR XBP1 act 2.1 and Mdm2-MdmX conf -0.9.
For COc1cc(OC)cc(C(=O)Nc2ccc(N3CCN(C(=O)c4cccs4)CC3)cc2)c1 the results were UBC13 polyUb -2.7, Apaf-1 inh 9.7, UPR CHOP act -0.2, Mdm2-MdmX inh 63.0*, UPR XBP1 act -1.1, Mdm2-MdmX conf 69.7* and FLuc counter 68.8*.
O=C(N/N=C/c1cccnc1)c1cc(-c2ccc(Br)cc2)nc2ccccc12 was read as UBC13 polyUb -7.4, Apaf-1 inh 12.7, UPR CHOP act 0.5, Mdm2-MdmX inh 51.6*, UPR XBP1 act -1.5, Mdm2-MdmX conf 55.9* and FLuc counter 57.7*.
`CCCn1c(C(C)Nc2nc(-c3ccc(Cl)c([N+](=O)[O-])c3)cs2)nc2cc(Cl)c(N3CCCCC3)cc21` (stereo unspecified) gave UBC13 polyUb -61.7, Apaf-1 inh 17.1, UPR CHOP act 1.9, Mdm2-MdmX inh 61.4*, UPR XBP1 act -2.2 and Mdm2-MdmX conf 21.1.
CN(c1ccccc1)S(=O)(=O)c1cccc(NC(=O)CN2C(=O)NC3(CCCC3)C2=O)c1 was read as UBC13 polyUb 0.5, Apaf-1 inh 22.5, UPR CHOP act -0.6, Mdm2-MdmX inh 18.6 and UPR XBP1 act -0.9.
`O=C(N1CCN=C1SCc1cccnc1)C12CC3CC(CC(C3)C1)C2` gave UBC13 polyUb 4.7, Apaf-1 inh 3.8, UPR CHOP act 0.0, Mdm2-MdmX inh 13.7 and UPR XBP1 act -0.7.

Compound activity deposited in PubChem BioAssay by Sanford-Burnham Center for Chemical Genomics.
